Measurements published in ChEMBL document CHEMBL1132482, “Discovery of a series of cyclohexylethylamine-containing protein farnesyltransferase inhibitors exhibiting potent cellular activity” (J Med Chem, 1999).

How the values were obtained:
Rattus norvegicus [1] = species: Rattus norvegicus; assay: Inhibitory activity against whole cell Ras prenylation; format: functional
Procedure, shortened: (§1)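 Compounds were generally tested once, with some tested at n = 2, 4 or 8. Enzyme values are IC50 and cellular values are EC50 (nM). Stated assay reliability is ±50% for the in vitro assay and ±50–100% for the cellular assay. A 3-fold difference is treated as significant.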

[2] = target: Protein farnesyltransferase (Rattus norvegicus, UniProt Q02293+Q04631); assay: In vitro inhibitory activity against Farnesyltransferase (FTase); format: protein-complex assay; procedure, shortened: as §1
Rattus norvegicus [3] = species: Rattus norvegicus; assay: Inhibitory activity against whole cell Ras prenylation at a concentration of 300 nM; format: functional
Rattus norvegicus [4] = species: Rattus norvegicus; assay: Inhibitory activity against whole cell Ras prenylation at a concentration of 1000 nM; format: functional
Rattus norvegicus [5] = species: Rattus norvegicus; assay: Inhibitory activity against whole cell Ras prenylation at a concentration of 50 nM; format: functional

Row | SMILES | EC50 (Rattus norvegicus [1]) [nM] | IC50 [2] [nM] | inhibition at 0.3 µM (Rattus norvegicus [3]) [%] | inhibition at 1 µM (Rattus norvegicus [4]) [%] | inhibition at 0.05 µM (Rattus norvegicus [5]) [%]
1 | CSCC[C@H](NC(=O)c1ccc(CN[C@@H](CO)C2CCCCC2)cc1-c1ccccc1C)C(=O)O | – | 10 | – | – | –
2 | CSCC[C@H](NC(=O)c1ccc(CN[C@H](CSC(C)(C)C)CC2CCCCC2)cc1-c1ccccc1C)C(=O)O | 2.8 | 0.6 | – | – | –
3 | CCSC[C@H](CC1CCCCC1)NCc1ccc(C(=O)N[C@@H](CCS(C)(=O)=O)C(=O)O)c(-c2ccccc2C)c1 | – | 1 | 34 | – | –
4 | CSCC[C@H](NC(=O)c1ccc(CN[C@H](CO)CC2CCCCC2)cc1-c1ccccc1)C(=O)O | – | 8 | – | – | –
5 | CCS(=O)(=O)C[C@H](CC1CCCCC1)NCc1ccc(C(=O)N[C@@H](CCS(C)(=O)=O)C(=O)O)c(-c2ccccc2C)c1 | – | 1.2 | – | 63 | –
6 | CSCC[C@H](NC(=O)c1ccc(CN[C@@H](CO)CC2CCCCC2)cc1-c1ccccc1C)C(=O)O | – | 12 | – | – | –
7 | CC[C@H](CC1CCCCC1)NCc1ccc(C(=O)N[C@@H](CCSC)C(=O)O)c(-c2ccccc2C)c1 | > 1000 | 0.7 | – | – | –
8 | CSCC[C@H](NC(=O)c1ccc(CN(CCC2CCCCC2)C(=O)c2ccccc2)cc1-c1ccccc1C)C(=O)O | > 1000 | 1.1 | – | – | –
9 | CSCC[C@H](NC(=O)c1ccc(CN(CCC2CCCCC2)C(C)=O)cc1-c1ccccc1C)C(=O)O | > 1000 | 2.9 | – | – | –
10 | CCCC[C@H](CC1CCCCC1)NCc1ccc(C(=O)N[C@@H](CCSC)C(=O)O)c(-c2ccccc2C)c1 | 4.3 | 0.46 | – | – | –
11 | CSCC[C@H](NC(=O)c1ccc(CN(CCC2CCCCC2)Cc2ccccc2)cc1-c1ccccc1C)C(=O)O | > 1000 | 3.5 | – | – | –
12 | CSCC[C@H](NC(=O)c1ccc(CN[C@H](CO)Cc2ccccc2)cc1-c1ccccc1C)C(=O)O | – | 4.6 | – | – | –
13 | CSCC[C@H](NC(=O)c1ccc(CN(C)CCC2CCCCC2)cc1-c1ccccc1C)C(=O)O | 12 | 0.87 | – | – | –
14 | COC[C@H](CC1CCCCC1)NCc1ccc(C(=O)N[C@@H](CCSC)C(=O)O)c(-c2ccccc2C)c1 | – | 0.66 | 47 | – | –
15 | CSCC[C@H](NC(=O)c1ccc(CN[C@H](C)CC2CCCCC2)cc1-c1ccccc1C)C(=O)O | > 1000 | 0.7 | – | – | –
16 | CSCC[C@H](NC(=O)c1ccc(CN[C@H](CO)C2CCCCC2)cc1-c1ccccc1C)C(=O)O | – | 4 | – | – | –

The next compounds have a lower IC50 [2] than those just listed; values first:

Row | EC50 (Rattus norvegicus [1]) [nM] | IC50 [2] [nM] | SMILES | inhibition at 0.3 µM (Rattus norvegicus [3]) [%] | inhibition at 1 µM (Rattus norvegicus [4]) [%] | inhibition at 0.05 µM (Rattus norvegicus [5]) [%]
17 | – | 0.42 | CSCC[C@H](NC(=O)c1ccc(CN[C@H](CSc2ccccc2C)CC2CCCCC2)cc1-c1ccccc1C)C(=O)O | – | 77 | –
18 | – | 0.41 | CSCC[C@H](NC(=O)c1ccc(CN[C@H](CSC2CCCCC2)CC2CCCCC2)cc1-c1ccccc1C)C(=O)O | – | 80 | –
19 | 52 | 0.28 | CSCC[C@H](NC(=O)c1ccc(CN[C@H](CCCC(C)C)CC2CCCCC2)cc1-c1ccccc1C)C(=O)O | – | – | –
20 | – | 0.25 | CSCC[C@H](NC(=O)c1ccc(CNC(CC2CCCCC2)CC2CCCCC2)cc1-c1ccccc1C)C(=O)O | – | 75 | –
21 | – | 0.22 | CSCC[C@H](NC(=O)c1ccc(CN[C@H](/C=C/CC(C)C)CC2CCCCC2)cc1-c1ccccc1C)C(=O)O | – | – | –
22 | 12 | 0.2 | CSCC[C@H](NC(=O)c1ccc(CN[C@H](CSc2ccccc2)CC2CCCCC2)cc1-c1ccccc1C)C(=O)O | – | – | –
23 | 4.4 | 0.2 | CCSC[C@H](CC1CCCCC1)NCc1ccc(C(=O)N[C@@H](CCSC)C(=O)O)c(-c2ccccc2C)c1 | – | – | –
24 | 200 | 0.17 | CSCC[C@H](NC(=O)c1ccc(CNCCC2CCCCC2)cc1-c1ccccc1C)C(=O)O | – | – | –
25 | 160 | 0.17 | CSCC[C@H](NC(=O)c1ccc(CN(CCC2CCCCC2)C(=O)OC(C)(C)C)cc1-c1ccccc1C)C(=O)O | – | – | –
26 | 190 | 0.16 | CSCC[C@H](NC(=O)c1ccc(CN[C@H](CO)CC2CCCCC2)cc1-c1ccccc1C)C(=O)O | – | – | –
27 | – | 0.14 | CCS(=O)(=O)C[C@H](CC1CCCCC1)NCc1ccc(C(=O)N[C@@H](CCSC)C(=O)O)c(-c2ccccc2C)c1 | – | – | 59
